An excerpt weighted towards active compounds, which were near 1.9% of everything screened.
MIN6 prolif: MIN6 beta-cell proliferation induction. MIN6 cells proliferation, ATPlite luminescence, 48 h; cells starved in 0.2% serum; 100% = growth in 10% serum. proliferation, % at 10 µM. hit rate 0.29% among 330,000;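 active means compounds whose signal lies at least 3.5 SD above the mean of all wells on their plate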
UCH37 inh: human UCH37 deubiquitinating enzyme inhibition; hit rate 0.33% among 330,000; purified proteasome/UCH37, Ub-AMC cleavage fluorescence; inhibition, % (concentration not given with the values);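 active means mean inhibition over replicate wells above about 20%, limit read from the data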
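Material: human UCH37 enzyme supplied as purified proteasome complex. Measure: % inhibition of Ub-AMC cleavage fluorescence. Medium: pH 7.4 Tris-HCl (50 mM) with ovalbumin, ATP-MgCl2, DTT. Times: 30 min preincubation with enzyme, 25 min cleavage at room temperature. Detection: AMC fluorescence intensity at 355/460 nm.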
Rce1 inh: inhibitors of yeast Ras-converting enzyme; yeast membranes, quenched prenylated peptide cleavage fluorescence; calls only; hit rate 0.27% among 290,000; AID 2563;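 active means fall in fluorescence gain of 50% or more versus controls, with final raw signal at or below 3038400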
Target sequence (Q03530 whole entry, looked up): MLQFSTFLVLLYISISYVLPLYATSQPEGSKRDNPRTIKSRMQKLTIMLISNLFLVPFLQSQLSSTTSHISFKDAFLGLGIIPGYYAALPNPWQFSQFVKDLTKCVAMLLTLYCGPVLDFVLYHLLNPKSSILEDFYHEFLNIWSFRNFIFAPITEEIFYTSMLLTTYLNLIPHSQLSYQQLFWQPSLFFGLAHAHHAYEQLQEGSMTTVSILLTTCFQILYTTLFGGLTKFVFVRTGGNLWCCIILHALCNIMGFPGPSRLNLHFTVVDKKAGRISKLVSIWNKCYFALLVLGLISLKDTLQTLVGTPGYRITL
Yeast superoxide: caloric restriction mimetics inhibiting age-related superoxide in yeast; superoxide response (% of plate mean), % at 10 µM; S. cerevisiae aged cells, superoxide DHE fluorescence; stronger effect = lower value; AID 2690; hit rate 0.18% among 330,000;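 active means superoxide response under a set limit, about three screen SD below normal, cut at about 65% in these data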;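 further: yeast aged for seven days with compound at 30 °C before DHE staining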
NR1D1 modulator: modulates human Rev-erb alpha binding to DNA; Rev-erbα–FITC-DNA binding, fluorescence polarization, 90 min; hit rate 0.79% among 370,000; activity, % at 10 µM; P20393;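 active means activity above about 14%, limit read from the data; passing the limit was not always enough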
PG9 Ab binder: PG9 antibody binding by small molecule; inhibition, % at 6.7 µM; hit rate 0.43% among 360,000; TR-FRET gp120-PG9 antibody binding; in the data active means inhibition above about 8.5%
Large screens that a line does not name were inactive.

COc1ccc(-c2csc(/C(C#N)=C\c3ccc(O)c([N+](=O)[O-])c3)n2)cc1OC	UCH37 inh 21
Nc1nonc1-n1nnc(C(=O)NN=Cc2ccc(OCc3ccccc3)cc2)c1COc1ccc(F)cc1	none (no result: MIN6 prolif, Rce1 inh, Yeast superoxide, NR1D1 modulator, PG9 Ab binder)
Cc1ccccc1OC(C)C(=O)NC1CCCC1 (centres undefined)	UCH37 inh 28
CNCCCOc1cccc(Oc2ccccc2)c1	none
CSc1nc2ccc(NC(=O)c3nn(C(C)C)c(=O)c4ccccc34)cc2s1	MIN6 prolif 8.2
O=C(/C=C/c1ccco1)N1CCCC(c2ccccc2)C1 (centres undefined)	UCH37 inh 26
Cc1cccc(-c2nnc3n2N=C(c2ccccc2Br)CS3)c1	MIN6 prolif 7.3 (no result: UCH37 inh)
COc1ccccc1CC(=O)Nc1ccc2c(C)cc(=O)oc2c1	Rce1 inh active
N#Cc1c(N)nc(-c2ccccc2)nc1-c1ccccc1	none
CCOC(=O)c1c(-c2ccccc2)oc2ccc(OCC(O)CNCCN(C)C)cc12 (centres undefined)	Rce1 inh active
Cc1ccc(-c2nnc(SCC(=O)Nc3ccc(S(=O)(=O)N4CCCCCC4)cc3)o2)cc1	none
CCn1nnnc1SCC(=O)Nc1nc(C)c(C)s1	Rce1 inh active
CC(CC(=O)NC1CCCCC1)=NNC(=O)Cc1ccc(-c2ccccc2)cc1	none (no result: MIN6 prolif, Rce1 inh, Yeast superoxide, NR1D1 modulator, PG9 Ab binder)
COC(=O)c1cc(Br)c(=O)n(-c2ccccn2)c1	none
Oc1ccc(-c2cnc3ccccc3n2)cc1	none
CC(=NNC(=O)c1cccs1)c1ccc(NC(=O)COc2ccc(Cl)cc2Cl)cc1	none (no result: MIN6 prolif, Rce1 inh, Yeast superoxide, NR1D1 modulator, PG9 Ab binder)
O=C(CN(c1ccc(Cl)cc1)S(=O)(=O)c1ccccc1)NN=Cc1ccco1	none (no result: MIN6 prolif, Rce1 inh, Yeast superoxide, NR1D1 modulator, PG9 Ab binder)
O=C(Nc1ccc(F)cc1)Oc1ccccc1N1CCOCC1	Rce1 inh active
O=C(CSc1nc2c(cnn2-c2cccc(Cl)c2)c(=O)[nH]1)NCCC1=CCCCC1	Yeast superoxide 61 (no result: Rce1 inh)
CCC(=O)Nc1cccc(NC(=S)NC(=O)c2cccs2)c1	Rce1 inh active
COc1ccc(C=NNC(=O)CCCCCNC(=O)c2ccccc2)cc1	none (no result: MIN6 prolif, Rce1 inh, Yeast superoxide, NR1D1 modulator, PG9 Ab binder)
COc1cccc(C=NNC(=O)c2ccc(-n3cnnn3)cc2)c1	none (no result: MIN6 prolif, Rce1 inh, Yeast superoxide, NR1D1 modulator, PG9 Ab binder)
Cc1cc(C)c2c(N)c(C(=O)Nc3ccccc3Cl)sc2n1	none
CCc1ccc2c(COC(=O)c3n[nH]c4ccccc34)cc(=O)oc2c1	none
COC(=O)c1ccccc1NC1=C/C(=N\S(=O)(=O)c2ccc(C(=O)O)cc2)c2ccccc2C1=O	UCH37 inh 90 (no result: NR1D1 modulator, PG9 Ab binder)
O=C(CSc1nc2ccccc2c(=O)n1Cc1ccco1)NCc1ccccc1	none
Cc1ccc(-c2nn3c(C)nnc3s2)cc1NC(=O)c1ccc(-c2cccc(Cl)c2)o1	none (no result: Yeast superoxide)
CCCCN(CCCC)c1nc(-c2ccncc2)nc2ccccc12	Yeast superoxide 65
O=C(c1ccc(Cn2cnnn2)cc1)N1CCCC(Nc2ccc(F)cc2)C1 (centres undefined)	Rce1 inh active (no result: UCH37 inh)
O=C(O)c1cccc(Nc2c([N+](=O)[O-])c(=O)oc3ccccc23)c1	Yeast superoxide 64
COc1ccc(OC)c(/C=N/NC(=O)Cn2ccnc2C)c1	Rce1 inh active (no result: UCH37 inh)
Cc1ccc(NN=C(C#N)C(=N)N2CCOCC2)cc1	none (no result: MIN6 prolif, Rce1 inh, Yeast superoxide, NR1D1 modulator, PG9 Ab binder)
Cc1ccc(S(=O)(=O)N2CCN(C(=O)c3cc4c(C)nn(-c5ccccc5)c4s3)CC2)cc1	Rce1 inh active
CCCC1C(=NO)CC(c2ccccc2)NC1c1ccccc1 (centres undefined)	none (no result: MIN6 prolif, Rce1 inh, Yeast superoxide, NR1D1 modulator, PG9 Ab binder)
N#CC1=C(N)OC2=C(C(=O)CC(c3ccco3)C2)C1c1ccc(OCc2c(F)cccc2Cl)cc1 (centres undefined)	UCH37 inh 32
CN(C)c1cc(O)c(C(=S)Nc2ccccc2)c(N(C)C)c1	Rce1 inh active
Cc1cc(=O)oc2cc(OC(C)C(=O)NCC3CCC(C(=O)O)CC3)c(Cl)cc12 (centres undefined)	none
Cn1nc(C(F)(F)F)c(C=NOC(=O)c2ccccc2)c1Cl	none (no result: MIN6 prolif, Rce1 inh, Yeast superoxide, NR1D1 modulator, PG9 Ab binder)
O=C(O)c1cccc(Nc2ccc([N+](=O)[O-])c3nonc23)c1	UCH37 inh 24
CCOc1ccccc1C=NNC(=O)c1c(C)nc2ccc(Br)cn12	none (no result: MIN6 prolif, Rce1 inh, Yeast superoxide, NR1D1 modulator, PG9 Ab binder)
COc1ccc([N+](=O)[O-])cc1C=NNC(=O)CNC(=O)C(c1ccccc1)c1ccccc1	none (no result: MIN6 prolif, Rce1 inh, Yeast superoxide, NR1D1 modulator, PG9 Ab binder)
COc1ccc(CNC(=O)c2c(N)n(CCCN3CCOCC3)c3nc4ccccc4nc23)cc1	Rce1 inh active
O=C(O)c1ccc(Nc2ccc([N+](=O)[O-])c3nonc23)cc1	UCH37 inh 24

High-throughput results (PubChem BioAssay)
